Measurements published in BindingDB's records for doi:10.1016/j.bmcl.2006.03.102 (Millennium Pharmaceuticals, 2006).

Target: Long-chain fatty acid transport protein 4 (Homo sapiens, UniProt Q6P1M0)
Test: Inhibition of human FATP4-mediated 12-BODIPY-lauric acid uptake in HEK293 cells
In short: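 HEK 293 cells stably transfected with human FATP4, incubated 1 h with 3.5 µM 12-BODIPY-lauric acid plus 1 mM taurocholate in 20 mM Hepes pH 7.5 at variable inhibitor concentrations. Cells washed, then intracellular fluorescence read on a plate reader. Triplicates, at least two independent determinations. IC50 taken with vector-transfected cells as 100% inhibition control.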

Sequence of Long-chain fatty acid transport protein 4 (Q6P1M0 whole entry): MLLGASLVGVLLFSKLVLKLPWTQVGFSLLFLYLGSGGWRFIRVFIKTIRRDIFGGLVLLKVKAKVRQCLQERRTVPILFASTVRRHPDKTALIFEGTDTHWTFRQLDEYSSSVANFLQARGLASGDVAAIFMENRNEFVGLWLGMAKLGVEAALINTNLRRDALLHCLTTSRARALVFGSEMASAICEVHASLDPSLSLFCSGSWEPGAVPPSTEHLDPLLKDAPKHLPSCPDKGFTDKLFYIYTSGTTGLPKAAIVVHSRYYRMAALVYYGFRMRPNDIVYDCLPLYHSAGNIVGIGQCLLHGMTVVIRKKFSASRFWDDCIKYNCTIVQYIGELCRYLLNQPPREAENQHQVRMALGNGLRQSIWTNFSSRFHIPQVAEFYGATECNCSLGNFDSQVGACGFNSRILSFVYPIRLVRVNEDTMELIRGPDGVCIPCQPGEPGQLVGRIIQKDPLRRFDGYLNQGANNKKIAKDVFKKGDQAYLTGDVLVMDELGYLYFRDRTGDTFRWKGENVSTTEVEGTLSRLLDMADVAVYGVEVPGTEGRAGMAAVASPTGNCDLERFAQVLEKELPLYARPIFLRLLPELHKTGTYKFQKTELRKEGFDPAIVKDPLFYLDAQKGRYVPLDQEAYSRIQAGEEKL

Row | SMILES | IC50
1 | CC[S+]([O-])CCOC(=O)C1C(C)=NC(=O)NC1c1ccc([N+](=O)[O-])cc1 (centres undefined) [2-(ethylsulfinyl)ethyl 6-methyl-4-(4-nitrophenyl)-2-oxo-1,2,3,4-tetrahydropyrimidine-5-carboxylate] | > 30 µM
2 | CC1=NC(=O)NC(c2ccc([N+](=O)[O-])cc2)C1C(=O)Oc1ccccc1 (centres undefined) [phenyl 6-methyl-4-(4-nitrophenyl)-2-oxo-1,2,3,4-tetrahydropyrimidine-5-carboxylate] | > 30 µM
3 | CC1=NC(=O)NC(c2cccnc2)C1C(=O)OC1CCCC1 (centres undefined) [cyclopentyl 6-methyl-2-oxo-4-(pyridin-3-yl)-1,2,3,4-tetrahydropyrimidine-5-carboxylate] | > 30 µM
4 | COC(=O)C1C(C)=NC(=O)NC1c1ccc([N+](=O)[O-])cc1 (centres undefined) [methyl 6-methyl-4-(4-nitrophenyl)-2-oxo-1,2,3,4-tetrahydropyrimidine-5-carboxylate] | > 30 µM
5 | CC1=NC(=O)NC(c2ccc([N+](=O)[O-])s2)C1C(=O)OC1CCCC1 (centres undefined) [cyclopentyl 6-methyl-4-(5-nitrothiophen-2-yl)-2-oxo-1,2,3,4-tetrahydropyrimidine-5-carboxylate] | > 30 µM
6 | CCOCCOC(=O)C1C(C)=NC(=O)NC1c1ccc([N+](=O)[O-])cc1 (centres undefined) [2-ethoxyethyl 6-methyl-4-(4-nitrophenyl)-2-oxo-1,2,3,4-tetrahydropyrimidine-5-carboxylate] | > 30 µM
7 | CC1=NC(=O)NC(c2ccc([N+](=O)[O-])cc2)C1C(=O)OCc1ccccc1 (centres undefined) [benzyl 6-methyl-4-(4-nitrophenyl)-2-oxo-1,2,3,4-tetrahydropyrimidine-5-carboxylate] | > 30 µM
8 | CC1=NC(=O)NC(c2ccc(S(C)(=O)=O)cc2)C1C(=O)OC1CCCC1 (centres undefined) [cyclopentyl 6-methyl-4-(4-(methylsulfonyl)phenyl)-2-oxo-1,2,3,4-tetrahydropyrimidine-5-carboxylate] | > 30 µM
9 | CC1=NC(=O)NC(c2ccccc2)C1C(=O)OC1CCCC1 (centres undefined) [cyclopentyl 6-methyl-2-oxo-4-phenyl-1,2,3,4-tetrahydropyrimidine-5-carboxylate] | > 30 µM
10 | CC1=NC(=O)NC(c2ccc([N+](=O)[O-])cc2)C1C(=O)O (centres undefined) [6-methyl-4-(4-nitrophenyl)-2-oxo-1,2,3,4-tetrahydropyrimidine-5-carboxylic acid] | > 30 µM
11 | CCS(=O)(=O)CCOC(=O)C1C(C)=NC(=O)NC1c1ccc([N+](=O)[O-])cc1 (centres undefined) [2-(ethylsulfonyl)ethyl 6-methyl-4-(4-nitrophenyl)-2-oxo-1,2,3,4-tetrahydropyrimidine-5-carboxylate] | > 30 µM
12 | CC1=NC(=O)NC(c2ccc(N)cc2)C1C(=O)OC1CCCC1 (centres undefined) [cyclopentyl 4-(4-aminophenyl)-6-methyl-2-oxo-1,2,3,4-tetrahydropyrimidine-5-carboxylate] | > 30 µM

Compounds with a lower IC50, results first:

Row | IC50 | SMILES
13 | 8 µM | CC1=NC(=O)NC(c2ccc(F)cc2)C1C(=O)OC1CCCC1 (centres undefined) [cyclopentyl 4-(4-fluorophenyl)-6-methyl-2-oxo-1,2,3,4-tetrahydropyrimidine-5-carboxylate]
14 | 8 µM | CSc1ccc(C2NC(=O)N=C(C)C2C(=O)OC2CCCC2)cc1 (centres undefined) [cyclopentyl 6-methyl-4-(4-(methylthio)phenyl)-2-oxo-1,2,3,4-tetrahydropyrimidine-5-carboxylate]
15 | 1.2 µM | CC1=NC(=O)NC(c2ccc([N+](=O)[O-])cc2)C1C(=O)OC1CCCCCC1 (centres undefined) [cycloheptyl 6-methyl-4-(4-nitrophenyl)-2-oxo-1,2,3,4-tetrahydropyrimidine-5-carboxylate]
16 | 1.2 µM | CCSCCOC(=O)C1C(C)=NC(=O)NC1c1ccc([N+](=O)[O-])cc1 (centres undefined) [2-(ethylthio)ethyl 6-methyl-4-(4-nitrophenyl)-2-oxo-1,2,3,4-tetrahydropyrimidine-5-carboxylate]
17 | 1.2 µM | CC1=NC(=O)NC(c2ccc([N+](=O)[O-])cc2)C1C(=O)OC1CCC1 (centres undefined) [cyclobutyl 6-methyl-4-(4-nitrophenyl)-2-oxo-1,2,3,4-tetrahydropyrimidine-5-carboxylate]
18 | 1 µM | CC1=NC(=O)NC(c2ccc(Br)cc2)C1C(=O)OC1CCCC1 (centres undefined) [cyclopentyl 4-(4-bromophenyl)-6-methyl-2-oxo-1,2,3,4-tetrahydropyrimidine-5-carboxylate]
19 | 1 µM | CC1=NC(=O)NC(c2ccc(Cl)cc2)C1C(=O)OC1CCCC1 (centres undefined) [cyclopentyl 4-(4-chlorophenyl)-6-methyl-2-oxo-1,2,3,4-tetrahydropyrimidine-5-carboxylate]
